Screens from PubChem.
This is a sample that favours compounds with a hit; in the whole collection about 2.2% have one here.
Runt-SMMHC FRET: inhibitors of RUNX1 Runt–CBFb-SMMHC binding, primary screen, biochemical, FRET, Cerulean-Runt, Venus-CBFb-SMMHC, uHTS. Runt-related transcription factor 1 (Homo sapiens) + Core-binding factor subunit beta …. Cerulean-Runt/Venus-CBFb-SMMHC FRET ratio 530/480, 1 h. inhibition, % at 20 µM. actives 0.74% (n = 220,000). AID 1434, 2008;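 active = mean inhibition across duplicate retests at 20 µM reaching about 50%, limit read from the data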;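 also: 0% = DMSO wells and 100% = wells with excess untagged CBFb-SMMHC; inhibitors lower the FRET ratio by blocking Runt binding to CBFb-SMMHC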
Hck Nef HTS: inhibitors of Nef-activated human Hck kinase, primary screen, biochemical, Z-Lyte FRET, 384-well, Hck-YEEI; Tyrosine-protein kinase HCK (Homo sapiens), P08631; Recombinant Hck-YEEI plus Nef, Z-Lyte FRET kinase assay; inhibition, % at 20 µM; actives 0.68% (n = 220,000);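 active = Hck-Nef kinase inhibition above about 50%, limit read from the data; inactive = inhibition below that limit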;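 also: 0% = DMSO with Hck plus Nef and 100% = Hck alone without Nef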
eIF4E 4G PPI: eIF4E–eIF4G protein interaction inhibitors, primary screen, biochemical, uHTS, TR-FRET, eIF4GI fragment. Eukaryotic translation initiation factor 4E (Mus musculus) + Eukaryotic translation …. TR-FRET eIF4E-eIF4GI(517-606) binding, 2 h. inhibition, % at 21.7 µM. actives 0.37% (n = 220,000). AID 782, 2007;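 active = inhibition above about 30%, limit read from the data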;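 also: 0% = full FRET control wells and 100% = background wells lacking eIF4GI fragment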
PERK inhibitor: block of dimerizer-induced PERK translation repression, primary screen, PERK inhibitor project, CHO PERK-DD cells, SEAP luminescence, HTS. actives 0.17% (n = 220,000). inhibition, % at 5.6 µM. Eukaryotic translation initiation factor 2-alpha kinase 3 (Homo sapiens), Q9NZJ5. AID 1416, 2008. CHO PERK-DD fusion, SEAP luminescence translation reporter;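 active = inhibition above the mean inhibition of all tested compounds plus 3 SD, set separately per screening campaign, cut at about 2.9% in these data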;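 also: PERK kinase domain activated by AP20187 dimerizer at 100 nM; 0% = DMSO with dimerizer and 100% = rapamycin at 8.4 µM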
Target sequence (Q9NZJ5 whole entry, looked up, the tested form may be a part): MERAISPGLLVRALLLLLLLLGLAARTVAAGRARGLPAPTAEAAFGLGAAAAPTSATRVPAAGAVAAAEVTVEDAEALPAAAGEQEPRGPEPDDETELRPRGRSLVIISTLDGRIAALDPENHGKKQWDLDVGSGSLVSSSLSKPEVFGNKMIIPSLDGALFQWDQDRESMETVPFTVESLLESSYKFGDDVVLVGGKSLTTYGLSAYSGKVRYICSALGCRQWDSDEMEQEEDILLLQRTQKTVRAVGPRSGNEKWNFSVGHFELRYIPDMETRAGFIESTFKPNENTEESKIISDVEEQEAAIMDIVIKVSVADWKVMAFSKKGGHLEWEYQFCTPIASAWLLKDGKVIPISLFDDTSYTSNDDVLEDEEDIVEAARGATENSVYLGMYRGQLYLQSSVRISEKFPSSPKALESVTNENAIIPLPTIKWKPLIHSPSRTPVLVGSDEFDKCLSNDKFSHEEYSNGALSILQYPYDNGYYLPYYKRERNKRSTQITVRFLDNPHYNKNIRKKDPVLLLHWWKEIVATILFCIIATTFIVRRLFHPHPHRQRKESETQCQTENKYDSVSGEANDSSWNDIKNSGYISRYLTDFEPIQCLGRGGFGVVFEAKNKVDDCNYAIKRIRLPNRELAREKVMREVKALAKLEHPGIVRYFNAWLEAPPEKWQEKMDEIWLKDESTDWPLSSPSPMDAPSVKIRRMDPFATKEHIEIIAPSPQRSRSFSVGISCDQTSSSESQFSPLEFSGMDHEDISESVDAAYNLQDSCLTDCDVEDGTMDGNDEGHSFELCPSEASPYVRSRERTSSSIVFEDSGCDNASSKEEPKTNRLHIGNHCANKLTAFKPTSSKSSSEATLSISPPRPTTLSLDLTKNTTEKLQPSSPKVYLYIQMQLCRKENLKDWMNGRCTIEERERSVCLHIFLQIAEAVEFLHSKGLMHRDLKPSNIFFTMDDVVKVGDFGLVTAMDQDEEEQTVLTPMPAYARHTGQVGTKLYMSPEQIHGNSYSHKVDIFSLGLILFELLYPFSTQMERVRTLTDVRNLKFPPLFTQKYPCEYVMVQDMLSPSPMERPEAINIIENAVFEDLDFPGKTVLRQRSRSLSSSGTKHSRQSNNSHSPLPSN
Runt-CBFb FRET: inhibitors of RUNX1 Runt–CBFb binding, primary screen, biochemical, FRET, Cerulean-Runt, Venus-CBFb, uHTS | AID 1496, 2009 | Runt-related transcription factor 1 (Homo sapiens) + Core-binding factor subunit beta … | actives 0.46% (n = 220,000) | inhibition, % at 20 µM | Cerulean-Runt/Venus-CBFb FRET ratio 530/480, 1 h;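 active = inhibition over about 50% at 20 µM in the single-dose screen, limit read from the data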;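 also: 0% = DMSO wells and 100% = excess unlabeled CBFb competitor control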
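Assay system: Cerulean-Runt domain / Medium: Tris 50 mM pH 7.5, KCl, K2SO4, 0.01% BSA / Timing: protein complex preformed 1 h, compound exposure 1 h, room temperature, dark / Measured by: FRET, excitation 422 nm, emission at 530 and 480 nm / Evaluation: loss of energy transfer signal / Control set: 5 µM unlabeled CBFb as full-inhibition high control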
RanGTP-Impb inh: inhibitors of RanGTP-importin-beta interaction, primary screen, biochemical, FRET, CFP-Ran, YFP-importin-beta, homogeneous; AID 2216, 2009; Ran GTPase (GTP-bound) - importin-beta complex; actives 1.1% (n = 300,000); inhibition, % (no concentration beside the values); cell-free CFP-Ran/YFP-importin-beta FRET ratio;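 active = more than half of the replicate wells show a fall in the fluorescence ratio signal beyond about 16%, limit read from the data, passing the limit was not always enough; inconclusive = exactly half of the replicate wells pass the set limit; inactive = fewer than half of replicates pass the limit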;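 also: 0% = DMSO wells and 100% = Ran loaded with GDP instead of GTP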
RUNX1 CBFb TR: inhibitors of RUNX1 Runt–CBFb binding, biochemical, TR-FRET | shares compounds with Runt-CBFb FRET | TR-FRET RUNX1 Runt domain-CBFb binding | inhibition, % at 20 µM | actives 20% (n = 480); in the data active = inhibition above about 40%
Numbers without * were called inactive; i = inactive; u = inconclusive; x = not tested or not shown; + = active, no number.

SMILES	Runt-SMMHC FRET	Hck Nef HTS	eIF4E 4G PPI	PERK inhibitor	Runt-CBFb FRET	RanGTP-Impb inh	RUNX1 CBFb TR
CCOCCCNC(=O)c1cc2c(=O)n3cccc(C)c3nc2n1C	20.5	x	x	x	4.7	5.9	x
Cc1nc2ccc(S(=O)(=O)Nc3cccc(-c4nc5cccnc5s4)c3)cc2s1	1.2	-9.4	2.9	0.9	43.9	0.9	x
Nc1ccc(C#Cc2ccc3oc4ccccc4c(=O)c3c2)cc1	x	x	x	x	x	-3.0	x
COc1ccc(S(=O)(=O)N(C(=O)C(C)C)c2ccc3oc(=O)sc3c2)cc1	55.9*	2.0	-2.6	-0.6	53.1*	0.2	4.4
CN(C)S(=O)(=O)c1ccc(=S)[nH]c1	42.9	0.8	-1.9	-0.1	50.3*	0.5	-60.8
O=C1c2ccccc2-c2c1cccc2C(=O)N(CCO)CCO	-1.2	-1.0	-8.1	0.4	74.6*	-2.8	-25.7
Oc1ccc2ccccc2c1C=NCc1ccccc1	3.1	-3.7	6.1	0.3	118.8*	-4.2	17.4
COc1ccc(NC(=S)N2CCCC(c3nc4ccc(C)cc4[nH]3)C2)cc1 (stereo not drawn)	-1.1	16.3	-1.6	-1.0	1.8	1.2	x
Cc1ccc(NC(=S)N/N=C/c2c(Cl)cccc2Cl)c(C)c1	4.0	3.7	-4.1	-0.6	2.5	1.0	x
c1ccc(-n2cnc3cc(NCc4cccs4)ccc32)cc1	2.3	1.7	-4.3	1.0	-1.4	u	x
Cc1ccc(C(=O)/C=C/C(=O)c2ccc(C)cc2)cc1	50.0	35.1	5.3	1.3	53.9*	3.1	19.2
C#CC(C)(CC)NC(=O)c1cc(OC)c(OC)c(OC)c1 (stereo not drawn)	-6.2	1.3	-0.7	0.9	-0.4	4.4	x
CCn1c(O)c(C=Nc2ccccc2)sc1=O	46.8	14.7	3.9	1.3	5.8	0.9	x
N#C/C(=C\Nc1ccc2cn[nH]c2c1)c1nc(-c2ccccc2)cs1	-38.4	27.8	15.6	0.2	-11.9	3.0	x
CCCN1CCN(C(=O)C(C)n2nc(C)c3sc4ccccc4c3c2=O)CC1 (stereo not drawn)	x	x	x	x	x	-1.7	x
O=C(O)c1ccccc1SC1CC(=O)N(c2cccc3ccccc23)C1=O (stereo not drawn)	20.0	22.8	-1.3	0.6	52.8*	x	47.2*
CCOC(=O)c1c(NC(=O)c2ccccc2)sc2c1CCc1ccccc1-2	26.8	7.9	-4.1	-0.1	54.8*	0.8	6.2
O=C(CSc1ccccc1)NC1CCCCCC1	x	x	x	x	x	-3.5	x
CCCCOC(=O)CCN1C(=O)/C(=C2\SC(=S)N(CCC(=O)OCCCC)C2=O)SC1=S	-5.2	3.4	-2.2	1.7	0.4	2.2	x
CN(C)CCCNS(=O)(=O)c1ccc(N2CCC(c3ccc(Cl)cc3)=N2)cc1	93.3*	+	2.5	-0.5	57.3*	26.6*	-25.4
CNC(=S)N(Cc1cc2ccc(OC)cc2[nH]c1=O)CC1CCCO1 (stereo not drawn)	39.7	17.1	-0.8	0.3	63.0*	6.5	26.4
CCc1nc(N2CCN(C(=O)CCl)CC2)c2c3c(sc2n1)CC(C)CC3 (stereo not drawn)	x	x	x	x	x	-4.7	x
CSc1nsc(SCC(=O)Nc2nc3ccccc3s2)n1	3.6	0.9	0.7	1.5	-2.0	-0.9	x
Cc1cc(C)c(C#N)c(SCc2ccccc2)n1	-0.7	7.5	2.7	1.3	-2.5	3.1	x
Cc1ccn(-c2cc(O)c(-n3ccc(C)n3)cc2O)n1	25.3	8.5	0.3	-0.2	64.1*	7.6	37.1
SMILES	Runt-SMMHC FRET	Hck Nef HTS	eIF4E 4G PPI	PERK inhibitor	Runt-CBFb FRET	RanGTP-Impb inh	RUNX1 CBFb TR
CNC(=O)/C(C#N)=C/c1c(N(Cc2ccccc2)Cc2ccccc2)nc2ccccn2c1=O	89.5*	0.1	-1.7	-0.6	62.6*	0.9	3.2
Cc1cc(C)n2nc3nc4c(cc3c2n1)CCCC4	x	15.7	1.0	0.5	65.0*	5.1	62.8*
Cc1nn(-c2ccccc2)cc1C(c1c(N)[nH]c(=S)[nH]c1=O)c1c(N)[nH]c(=S)[nH]c1=O	41.4	28.7	1.1	1.3	55.8*	-0.8	57.5*
CCOC(=O)N/N=C/c1c(F)c(F)c(F)c(F)c1F	1.4	4.3	-4.7	0.4	50.4*	x	-14.5
Cc1nc2ccccn2c1-c1ccnc(=S)[nH]1	39.8	-45.0	-1.3	1.1	59.8*	0.6	19.5
Cc1cc2sc3ccccc3c(=O)c2c(C)c1O	-72.9	35.4	3.3	1.1	-22.9	u	x
Oc1ccc(O)c(-c2cnns2)c1	x	3.7	3.3	1.1	70.8*	-0.5	-16.6
O=C(NCc1ccco1)C1CCN(S(=O)(=O)c2cccc3cccnc23)CC1	-3.9	6.0	2.0	x	2.4	-2.2	x
COc1cc(OC)c(OC)cc1CNC(=O)c1cc(=O)c2ccccc2o1	x	x	x	x	x	3.9	x
CCOC(=O)c1ccc(N=c2ssnc2Cl)cc1	29.7	18.8	38.8*	0.2	23.1	-3.6	x
O=C(Nc1ccc(F)cc1)c1ccccc1NS(=O)(=O)N1CCCC1	-1.8	0.6	-1.2	0.4	-0.5	-3.0	x
CCOc1cccc(-c2nnc3sc(-c4ccco4)nn23)c1	-1.8	4.3	-1.0	0.5	-1.8	-0.5	x
O=C(NNc1cc(Br)c(O)c(Br)c1)c1ccccc1	36.5	14.5	1.0	1.4	77.7*	-3.8	44.8*
COc1ccc(C(=O)NCc2nnc(SCC(=O)Nc3nc4ccccc4s3)o2)cc1	-3.3	1.2	1.3	0.3	56.7*	0.9	-23.4
CCN(C(=O)COC(=O)C1CCN(S(=O)(=O)c2ccc3c(c2)OCCO3)CC1)C1CCS(=O)(=O)C1 (stereo not drawn)	x	x	x	x	x	-1.5	x
O=[N+]([O-])c1ccc(Oc2ccc(-c3nnco3)cc2)c(Cl)c1	x	x	x	x	x	3.3	x
N#CC1=C(N)Oc2cc(N)ccc2C1c1ccc(F)cc1 (stereo not drawn)	86.0*	4.2	-8.2	0.1	72.6*	76.1*	-11.4
